Compound activity from PubChem.
Only some compounds are listed: those with a hit (about 2.3% of all), similar ones and a draw of the others.
TRPC4 block – inhibitors of mouse TRPC4 channel. B-score at 10 µM. AID 2247. 0.39% of 300,000 active. HEK293 TRPC4beta/mu-opioid, DAMGO-evoked Fluo4 calcium flux; stronger effect = lower value. Q9QUQ5;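 active = B-score over 3 SD under the library average, no early fluorescence shift, positive overall ratio signal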
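System: stable TRPC4beta/mu-opioid receptor HEK293 cells; Dosing: single-point compound dosing; Measured by: Fluo4 Ca2+ flux fluorescence; Read-out basis: per-well B score of integrated baseline-normalized Fluo4 ratio.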
TRPC6 activator – mouse TRPC6 channel activation; B-score at 10 µM; Q61143; 0.13% of 310,000 active; HEK293-TRPC6 membrane potential dye fluorescence; stronger effect = higher value;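 active = B-score of the integrated fluorescence ratio above library mean plus 3 SD, and starting fluorescence ratio within library mean plus 5 SD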;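 note: higher score means more depolarization so channel activation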
Target sequence (Q61143 whole entry, looked up): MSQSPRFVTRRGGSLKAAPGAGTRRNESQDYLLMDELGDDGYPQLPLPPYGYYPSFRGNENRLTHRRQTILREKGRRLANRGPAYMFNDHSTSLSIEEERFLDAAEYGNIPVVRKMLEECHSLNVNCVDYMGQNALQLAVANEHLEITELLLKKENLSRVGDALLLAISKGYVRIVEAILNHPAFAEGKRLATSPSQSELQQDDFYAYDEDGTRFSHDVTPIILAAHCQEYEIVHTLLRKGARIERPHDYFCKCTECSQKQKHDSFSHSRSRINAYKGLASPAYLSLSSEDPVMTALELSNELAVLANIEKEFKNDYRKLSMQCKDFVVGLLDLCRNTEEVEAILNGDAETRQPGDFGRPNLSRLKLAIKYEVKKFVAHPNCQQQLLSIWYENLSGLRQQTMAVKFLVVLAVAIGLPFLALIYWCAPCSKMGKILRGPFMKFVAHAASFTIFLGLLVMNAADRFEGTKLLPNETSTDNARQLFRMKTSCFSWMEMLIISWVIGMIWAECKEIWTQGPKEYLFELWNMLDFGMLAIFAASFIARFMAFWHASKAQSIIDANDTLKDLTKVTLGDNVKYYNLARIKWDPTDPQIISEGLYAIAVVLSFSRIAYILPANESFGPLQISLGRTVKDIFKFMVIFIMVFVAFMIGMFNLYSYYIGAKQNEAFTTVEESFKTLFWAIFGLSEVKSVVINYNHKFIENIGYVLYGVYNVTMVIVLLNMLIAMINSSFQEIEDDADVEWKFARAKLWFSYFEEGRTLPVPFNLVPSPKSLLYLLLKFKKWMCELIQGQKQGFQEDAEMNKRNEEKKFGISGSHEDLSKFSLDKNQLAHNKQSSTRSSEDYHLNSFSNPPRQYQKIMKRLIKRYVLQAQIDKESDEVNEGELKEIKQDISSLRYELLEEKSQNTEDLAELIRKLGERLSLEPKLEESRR
TRPC6 inhibitor – mouse TRPC6 channel inhibition. Q61143. HEK293-TRPC6, membrane potential dye, ACh-evoked depolarization; stronger effect = lower value. B-score at 10 µM. 1.1% of 310,000 active. AID 2553;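 active = B-score under library mean minus 3 SD, initial fluorescence not abnormally high, positive integrated signal ratio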;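 note: B-score derived from integrated fluorescence ratio over the kinetic read; more negative B-score means stronger inhibition of depolarization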
TRPC4 potent – TRPC4 (mouse) allosteric potentiation | Q9QUQ5 | HEK293 TRPC4beta/mu-opioid, DAMGO EC20, Fluo-4 Ca2+ flux; stronger effect = higher value | B-score at 10 µM | 0.42% of 310,000 active;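 active = B-score of calcium response area above 5 SD of library B-scores, with initial fluorescence ratio within 5 SD of library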;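 note: B-score of integrated fluorescence ratio over time as area under calcium response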
TRPC4 act – TRPC4 (mouse) channel activation | Q9QUQ5 | HEK293 TRPC4beta/mu-opioid, Fluo4 calcium fluorescence; stronger effect = higher value | B-score at 10 µM | 0.49% of 310,000 active;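 active = B-score above 5 SD of library B-scores, and initial fluorescence ratio not above library mean plus 5 SD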;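 note: positive B-score marks a calcium rise read as TRPC4 activation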
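Assay system: HEK293 stable line with TRPC4beta plus mu-opioid receptor; schedule: 45 min room-temperature Fluo4 loading, 110 s read; technique: kinetic Fluo4 calcium fluorescence; evaluation: integrated baseline-normalised fluorescence ratio, converted to per-well B score; controls: buffer (low) and maximal DAMGO (high)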
HEK293 MPD ctr – parental HEK293 nonspecific activity of TRPC6 modulators | shares compounds with TRPC6 inhibitor | membrane potential dye fluorescence | membrane potential signal change, % at 10 µM | 51% of 2,400 active | AID 488924;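 active = membrane potential signal moves up or down beyond 5 SD from buffer-only wells, on both duplicate plates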
HEK293 MPD ctr 2 – second check of TRPC6 modulator effects in parental HEK293 cells; 14% of 2,400 active; inhibition, % at 10 µM; shares compounds with TRPC6 inhibitor; membrane potential dye fluorescence; after compound, maximal acetylcholine stimulation;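 active = membrane potential signal drops by more than 5 SD from the mean control signal, in both duplicate plates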;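 note: plate controls were acetylcholine ECmax control wells for no effect and buffer only wells for full effect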
TRPC4/MOR mod – mouse TRPC4 off-target activity of TRPC6 modulators; shares compounds with TRPC6 inhibitor; HEK293 TRPC4/mu-opioid, membrane potential fluorescence; percent change from control (negative = decrease, positive = increase), % at 10 µM; 69% of 2,400 active; AID 488927;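 active = membrane potential signal moved up or down beyond 5 SD of buffer control wells, in both duplicate plates, actives on both sides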;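 note: plate controls were assay buffer wells for no effect and DAMGO maximal-effect wells for full effect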
TRPC4/MOR inh 2 – mouse TRPC4 off-target activity of TRPC6 modulators, second screen | shares compounds with TRPC6 inhibitor | HEK293 TRPC4/mu-opioid, membrane potential dye fluorescence; stimulated with maximal-effect DAMGO | inhibition, % at 10 µM | 55% of 2,400 active | AID 488928;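 active = drop in membrane potential signal beyond 5 SD of the control wells in both duplicate plates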;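 note: TRPC4 counter screen for TRPC6 hits run under conditions tuned for TRPC6 not TRPC4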
TRPC6 inh conf – confirmation of mouse TRPC6 inhibitors; inhibition, % at 10 µM; shares compounds with TRPC6 inhibitor; 43% of 3,300 active; HEK293-TRPC6, membrane potential dye, ACh-evoked depolarization;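 active = fluorescence ratio falls more than 5 SD below the full-stimulation control mean, in both duplicate runs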;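 note: integrated fluorescence ratio of peak minus minimum over baseline after agonist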
TRPC6 act conf – confirmation of mouse TRPC6 activators; shares compounds with TRPC6 inhibitor; 11% of 2,800 active; activation, % at 10 µM; AID 488961; HEK293-TRPC6 membrane potential dye fluorescence, FDSS;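 active = ratio signal rise beyond 5 SD above unstimulated control wells' mean, seen in both duplicate runs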;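 note: plate controls were buffer EC0 wells for no effect and acetylcholine ECmax response for full effect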
Numbers without * were called inactive; i = inactive; · = not tested or not shown.

SMILES	TRPC4 block	TRPC6 activator	TRPC6 inhibitor	TRPC4 potent	TRPC4 act	HEK293 MPD ctr	HEK293 MPD ctr 2	TRPC4/MOR mod	TRPC4/MOR inh 2	TRPC6 inh conf	TRPC6 act conf
CCN1CCN(c2ccc(S(=O)(=O)N3CCCCC3)cc2NC(=O)COc2cc(C)ccc2Cl)CC1	i	i	-5.68*	25*	i	i	i	i	53.5%*	i	i
COc1ccc2c(c1)Sc1ccccc1N2CCN(C)C	i	i	-5.08*	i	50*	i	i	39.0%*	82.5%*	51.5%*	i
O=C(CCCSc1nc2ccccc2[nH]1)NC(c1ccccc1)c1ccccc1	i	i	i	i	i	·	·	·	·	·	·
COC(=O)c1ccc(N=NN2CCCCC2)cc1	i	i	i	i	i	·	·	·	·	·	·
COc1ccc(C(CCN2CCCC(C)C2)c2c(OC)cc(OC)c3c(-c4ccccc4)cc(=O)oc23)cc1 (stereo not drawn)	i	i	i	i	i	·	·	·	·	·	·
OC(C#CCN1CCCC1)(c1ccccc1)c1cccnc1 (stereo not drawn)	i	i	-6.09*	i	i	i	69.0%*	i	i	81.5%*	i
COc1cccc(N2CCc3c(C)nc4ccc(Cl)cc4c32)c1	i	i	-6.21*	i	i	i	58.0%*	i	88.5%*	62.0%*	i
C=CCn1c(=N)n(CC(=O)c2ccc(Cl)cc2)c2ccccc21	i	i	-5.87*	i	i	i	i	35.5%*	93.0%*	57.5%*	·
CN(C)CCN(C(=O)c1ccc(S(=O)(=O)N2CCCC2)cc1)c1nc2ccc(Br)cc2s1	i	i	i	i	i	·	·	·	·	·	·
O=C(NCc1cccnc1)c1cccc2c1C(=O)N(Cc1cccnc1)C2	i	i	i	i	i	·	·	·	·	·	·
O=C(/C=C/c1ccccc1)N(c1ccccn1)C1CCCCC1	i	i	i	i	i	·	·	·	·	·	·
O=C(O)C1=CCNCC1	i	i	i	i	i	·	·	·	·	·	·
Cn1ncc(Cl)c1C(=O)NNC(=O)Nc1cccc2ccccc12	i	i	i	i	i	·	·	·	·	·	·
CC(C)Cn1c(N)c(C(=O)COC(=O)[C@@H]2CCCN2C(=O)c2cccs2)c(=O)n(C)c1=O	i	i	i	i	i	·	·	·	·	·	·
COC(=O)c1cc(S(=O)(=O)N2CCN(c3cccc(C)c3C)CC2)c[nH]1	i	i	i	i	i	·	·	·	·	·	·
CCCNC(=O)C1=C(C)C(=O)OC12CCC(C)CC2 (stereo not drawn)	i	i	i	i	i	·	·	·	·	·	·
